# Assay results reported in ChEMBL document CHEMBL5678806, “NMS-P937, an orally available, specific small-molecule polo-like kinase 1 inhibitor with antitumor activity in solid and hematologic malignancies” (Mol Cancer Ther, 2012).
# The source made the active and inactive calls. No cut-off for these calls is given here.
# Experiments:
# [1] = biological target: Glycogen synthase kinase-3 beta (Homo sapiens, UniProt P49841); assay: Inhibition of GSK3beta (unknown origin) in presence of [gamma-33P]ATP
# [2] = biological target: Eukaryotic translation initiation factor 2-alpha kinase 3 (Homo sapiens, UniProt Q9NZJ5); assay: Inhibition of PERK (unknown origin) in presence of [gamma-33P]ATP
# Chain of Eukaryotic translation initiation factor 2-alpha kinase 3 (Q9NZJ5 whole entry): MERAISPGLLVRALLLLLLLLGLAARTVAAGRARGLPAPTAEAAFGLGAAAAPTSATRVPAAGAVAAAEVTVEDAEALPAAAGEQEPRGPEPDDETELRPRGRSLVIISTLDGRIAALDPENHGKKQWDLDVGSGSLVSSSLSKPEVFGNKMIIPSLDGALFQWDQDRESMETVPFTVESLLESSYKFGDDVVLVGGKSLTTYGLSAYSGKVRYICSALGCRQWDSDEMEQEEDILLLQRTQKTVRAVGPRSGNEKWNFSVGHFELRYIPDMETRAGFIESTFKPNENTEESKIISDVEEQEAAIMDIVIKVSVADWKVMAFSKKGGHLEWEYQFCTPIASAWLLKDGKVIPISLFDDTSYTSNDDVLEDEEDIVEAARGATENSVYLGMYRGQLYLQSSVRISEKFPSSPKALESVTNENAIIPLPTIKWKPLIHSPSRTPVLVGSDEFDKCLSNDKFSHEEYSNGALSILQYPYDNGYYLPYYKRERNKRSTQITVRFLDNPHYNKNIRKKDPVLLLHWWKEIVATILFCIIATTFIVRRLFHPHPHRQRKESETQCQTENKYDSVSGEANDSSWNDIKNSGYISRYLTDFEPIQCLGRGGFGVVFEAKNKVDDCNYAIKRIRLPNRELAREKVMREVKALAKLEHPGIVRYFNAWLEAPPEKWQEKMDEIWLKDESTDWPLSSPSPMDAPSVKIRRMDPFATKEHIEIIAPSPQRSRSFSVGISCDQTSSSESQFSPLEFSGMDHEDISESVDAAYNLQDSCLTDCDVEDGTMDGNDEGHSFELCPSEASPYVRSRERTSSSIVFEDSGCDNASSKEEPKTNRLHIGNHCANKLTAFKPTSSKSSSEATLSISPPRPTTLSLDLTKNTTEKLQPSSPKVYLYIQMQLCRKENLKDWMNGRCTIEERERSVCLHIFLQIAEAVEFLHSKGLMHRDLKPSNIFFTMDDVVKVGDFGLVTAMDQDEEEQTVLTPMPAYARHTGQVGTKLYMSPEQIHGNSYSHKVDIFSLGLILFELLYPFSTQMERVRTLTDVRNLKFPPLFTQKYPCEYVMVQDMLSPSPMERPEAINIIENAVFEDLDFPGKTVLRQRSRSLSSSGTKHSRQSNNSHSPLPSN
# [3] = biological target: Cytoplasmic tyrosine-protein kinase BMX (Homo sapiens) (UniProt P51813); assay: Inhibition of recombinant human Bmx assessed as residual activity at 0.1 uM relative to control
# Chain of Cytoplasmic tyrosine-protein kinase BMX (Homo sapiens) (P51813 whole entry): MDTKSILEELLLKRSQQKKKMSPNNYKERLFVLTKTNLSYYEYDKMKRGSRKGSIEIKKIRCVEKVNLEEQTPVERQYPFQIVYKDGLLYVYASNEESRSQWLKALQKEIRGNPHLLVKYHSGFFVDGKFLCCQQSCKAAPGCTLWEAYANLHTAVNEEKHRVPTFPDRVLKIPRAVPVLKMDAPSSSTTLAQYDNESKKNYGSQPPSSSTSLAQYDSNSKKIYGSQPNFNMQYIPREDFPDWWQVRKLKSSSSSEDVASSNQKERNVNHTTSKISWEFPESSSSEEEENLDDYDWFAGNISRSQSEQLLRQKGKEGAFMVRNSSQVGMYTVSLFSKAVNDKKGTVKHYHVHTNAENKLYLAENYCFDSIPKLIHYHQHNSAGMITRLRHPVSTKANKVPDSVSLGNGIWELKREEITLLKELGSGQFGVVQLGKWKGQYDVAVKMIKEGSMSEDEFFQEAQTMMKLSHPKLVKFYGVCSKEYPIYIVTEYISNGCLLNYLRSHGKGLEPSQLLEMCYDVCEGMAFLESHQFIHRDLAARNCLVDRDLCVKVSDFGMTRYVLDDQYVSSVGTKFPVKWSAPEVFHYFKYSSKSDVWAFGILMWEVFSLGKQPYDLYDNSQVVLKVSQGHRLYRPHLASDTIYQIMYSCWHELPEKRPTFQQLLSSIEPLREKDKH
# [4] = biological target: CDK9/cyclin T1 (Homo sapiens) (UniProt O60563+P50750); assay: Inhibition of C-terminal 6His-tagged full-length recombinant human CDK9/ full-length human cyclin T1 expressed in baculovirus infected Sf21 cells assessed as residual activity at 0.1 uM relative to control
# [5] = biological target: Casein kinase I isoform gamma-3 (Homo sapiens) (UniProt Q9Y6M4); assay: Inhibition of N-terminal 6His-tagged recombinant human CK1gamma3 (1 to 330 residues) expressed in baculovirus infected Sf21 cells assessed as residual activity at 0.1 uM relative to control
# [6] = biological target: cAMP-dependent protein kinase (PKA) (Homo sapiens) (UniProt P22694+P17612+P22612); assay: Inhibition of recombinant human full-length PKA expressed in E.coli BL21 (DE3) pLysS cells assessed as residual activity at 0.1 uM relative to control
# [7] = biological target: MAP kinase-activated protein kinase 5 (Homo sapiens) (UniProt Q8IW41); assay: Inhibition of N-terminal His6-tagged recombinant human full-length PRAK expressed in baculovirus infected Sf21 cells assessed as residual activity at 0.1 uM relative to control
# Chain of MAP kinase-activated protein kinase 5 (Homo sapiens) (Q8IW41 whole entry): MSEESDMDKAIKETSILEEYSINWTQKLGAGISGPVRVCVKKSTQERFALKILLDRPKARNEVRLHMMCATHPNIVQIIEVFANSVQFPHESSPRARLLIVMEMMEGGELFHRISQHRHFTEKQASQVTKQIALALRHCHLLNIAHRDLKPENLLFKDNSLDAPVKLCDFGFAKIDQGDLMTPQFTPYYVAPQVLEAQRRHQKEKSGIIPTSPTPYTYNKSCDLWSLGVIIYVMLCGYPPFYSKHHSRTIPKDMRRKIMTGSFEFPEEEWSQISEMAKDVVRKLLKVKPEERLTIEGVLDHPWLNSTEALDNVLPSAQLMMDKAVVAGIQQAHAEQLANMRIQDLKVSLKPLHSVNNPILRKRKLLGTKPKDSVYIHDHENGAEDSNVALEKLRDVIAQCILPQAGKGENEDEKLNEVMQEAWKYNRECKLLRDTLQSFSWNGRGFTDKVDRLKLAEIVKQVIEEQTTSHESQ
# [8] = biological target: Ephrin type-B receptor 1 (Homo sapiens) (UniProt P54762); assay: Inhibition of N-terminal 6His-tagged recombinant human EphB1 (564 to end residues) expressed in baculovirus infected Sf21 cells assessed as residual activity at 1 uM relative to control
# Chain of Ephrin type-B receptor 1 (Homo sapiens) (P54762 whole entry): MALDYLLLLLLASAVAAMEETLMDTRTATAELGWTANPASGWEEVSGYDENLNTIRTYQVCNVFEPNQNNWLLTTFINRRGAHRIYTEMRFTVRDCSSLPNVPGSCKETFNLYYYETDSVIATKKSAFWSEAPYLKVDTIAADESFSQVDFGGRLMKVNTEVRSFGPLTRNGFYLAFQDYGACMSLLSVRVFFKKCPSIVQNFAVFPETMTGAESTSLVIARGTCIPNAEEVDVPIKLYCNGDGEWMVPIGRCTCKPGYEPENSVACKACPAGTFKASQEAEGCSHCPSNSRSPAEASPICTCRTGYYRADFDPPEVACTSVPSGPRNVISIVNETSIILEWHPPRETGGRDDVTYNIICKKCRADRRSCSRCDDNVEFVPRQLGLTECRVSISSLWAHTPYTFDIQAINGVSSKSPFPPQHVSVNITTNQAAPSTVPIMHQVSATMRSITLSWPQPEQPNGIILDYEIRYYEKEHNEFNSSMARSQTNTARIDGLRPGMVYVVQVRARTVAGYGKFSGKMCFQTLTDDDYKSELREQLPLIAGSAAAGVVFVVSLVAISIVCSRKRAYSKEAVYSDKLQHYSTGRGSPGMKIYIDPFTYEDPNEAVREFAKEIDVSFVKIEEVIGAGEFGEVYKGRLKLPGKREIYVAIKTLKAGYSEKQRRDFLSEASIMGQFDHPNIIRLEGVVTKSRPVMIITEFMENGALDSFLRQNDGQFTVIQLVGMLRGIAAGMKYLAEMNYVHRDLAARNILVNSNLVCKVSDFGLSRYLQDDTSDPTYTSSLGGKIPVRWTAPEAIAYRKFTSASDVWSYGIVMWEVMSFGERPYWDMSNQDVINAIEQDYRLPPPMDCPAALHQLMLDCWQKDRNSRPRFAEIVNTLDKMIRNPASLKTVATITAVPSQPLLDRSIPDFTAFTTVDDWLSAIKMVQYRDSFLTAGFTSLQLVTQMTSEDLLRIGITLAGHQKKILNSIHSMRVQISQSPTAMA
# [9] = biological target: Tyrosine-protein kinase Fgr (Homo sapiens) (UniProt P09769); assay: Inhibition of N-terminal His6-tagged recombinant human Fgr (2 to end residues) expressed in baculovirus infected Sf21 cells assessed as residual activity at 1 uM relative to control
# [10] = biological target: Inhibitor of nuclear factor kappa-B kinase subunit beta (Homo sapiens) (UniProt O14920); assay: Inhibition of N-terminal His6 tagged recombinant full-length human IKKbeta expressed in baculovirus infected Sf21 cells assessed as residual activity at 1 uM relative to control
# [11] = biological target: Ribosomal protein S6 kinase alpha-4 (Homo sapiens) (UniProt O75676); assay: Inhibition of N-terminal His6-tagged recombinant human MSK2 (2 to end residues) expressed in baculovirus infected Sf21 cells assessed as residual activity at 1 uM relative to control
# [12] = biological target: Serine/threonine-protein kinase Nek3 (Homo sapiens) (UniProt P51956); assay: Inhibition of N-terminal 6His-tagged recombinant full length human NEK3 expressed in baculovirus infected Sf21 cells assessed as residual activity at 1 uM relative to control
# [13] = biological target: Protein kinase C delta type (Homo sapiens) (UniProt Q05655); assay: Inhibition of N-terminal His6-tagged recombinant human PKCdelta (2 to end residues) expressed in Sf21 cells assessed as residual activity at 1 uM relative to control
# Chain of Protein kinase C delta type (Homo sapiens) (Q05655 whole entry, looked up): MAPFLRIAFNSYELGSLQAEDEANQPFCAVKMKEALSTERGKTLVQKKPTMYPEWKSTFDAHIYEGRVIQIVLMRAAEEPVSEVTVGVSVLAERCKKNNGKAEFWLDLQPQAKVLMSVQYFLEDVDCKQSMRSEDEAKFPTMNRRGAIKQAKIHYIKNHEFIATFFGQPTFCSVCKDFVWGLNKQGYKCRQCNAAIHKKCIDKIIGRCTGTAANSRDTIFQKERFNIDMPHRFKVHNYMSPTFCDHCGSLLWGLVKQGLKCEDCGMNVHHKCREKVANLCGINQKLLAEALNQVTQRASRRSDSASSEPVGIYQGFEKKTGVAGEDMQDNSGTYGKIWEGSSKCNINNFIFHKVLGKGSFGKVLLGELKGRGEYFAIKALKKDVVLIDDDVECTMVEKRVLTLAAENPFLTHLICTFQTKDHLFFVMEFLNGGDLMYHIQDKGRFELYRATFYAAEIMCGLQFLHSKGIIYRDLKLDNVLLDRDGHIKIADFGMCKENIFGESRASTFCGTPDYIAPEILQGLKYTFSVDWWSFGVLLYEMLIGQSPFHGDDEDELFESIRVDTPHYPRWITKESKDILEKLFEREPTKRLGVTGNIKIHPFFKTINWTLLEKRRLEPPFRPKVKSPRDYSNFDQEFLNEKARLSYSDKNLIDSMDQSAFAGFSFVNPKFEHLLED
# [14] = biological target: Serine/threonine-protein kinase ULK3 (Homo sapiens) (UniProt Q6PHR2); assay: Inhibition of N-terminal 6His-tagged recombinant human full-length ULK3 expressed in baculovirus infected Sf21 cells assessed as residual activity at 1 uM relative to control
# Chain of Serine/threonine-protein kinase ULK3 (Homo sapiens) (Q6PHR2 whole entry, the tested form may be a part): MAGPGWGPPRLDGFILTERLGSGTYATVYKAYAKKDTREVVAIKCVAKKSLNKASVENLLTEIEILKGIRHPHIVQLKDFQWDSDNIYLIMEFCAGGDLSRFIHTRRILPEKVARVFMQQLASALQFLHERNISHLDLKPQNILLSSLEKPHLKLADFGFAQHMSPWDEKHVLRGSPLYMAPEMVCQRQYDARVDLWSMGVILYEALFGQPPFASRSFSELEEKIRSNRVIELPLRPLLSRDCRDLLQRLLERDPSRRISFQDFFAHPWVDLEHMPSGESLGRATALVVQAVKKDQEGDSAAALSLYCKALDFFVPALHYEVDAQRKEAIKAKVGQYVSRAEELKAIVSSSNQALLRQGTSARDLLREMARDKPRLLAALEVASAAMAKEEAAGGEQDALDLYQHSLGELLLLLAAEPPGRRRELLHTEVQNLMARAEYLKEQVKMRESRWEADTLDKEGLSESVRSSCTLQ
# [15] = biological target: Death-associated protein kinase 3 (Homo sapiens) (UniProt O43293); assay: Inhibition of N-terminal GST tagged recombinant human ZIPK (1 to 290 residues) expressed in E. coli assessed as residual activity at 1 uM relative to control
# Chain of Death-associated protein kinase 3 (Homo sapiens) (O43293 whole entry, looked up, the tested form may be a part): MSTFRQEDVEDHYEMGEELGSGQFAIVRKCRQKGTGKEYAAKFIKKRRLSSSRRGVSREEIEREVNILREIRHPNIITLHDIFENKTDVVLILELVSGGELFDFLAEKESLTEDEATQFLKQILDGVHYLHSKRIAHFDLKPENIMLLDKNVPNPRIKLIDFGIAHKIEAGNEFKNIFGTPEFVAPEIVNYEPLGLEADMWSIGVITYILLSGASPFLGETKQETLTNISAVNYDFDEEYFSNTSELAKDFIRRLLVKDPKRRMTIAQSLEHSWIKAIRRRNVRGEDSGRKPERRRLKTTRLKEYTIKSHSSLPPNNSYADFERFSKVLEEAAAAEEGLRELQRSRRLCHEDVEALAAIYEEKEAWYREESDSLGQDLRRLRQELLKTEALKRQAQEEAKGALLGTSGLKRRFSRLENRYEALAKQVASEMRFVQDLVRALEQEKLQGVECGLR
# [16] = tested on: SK-N-MC; assay: Antiproliferative activity against human SK-N-MC cells assessed as inhibition of cell growth incubated for 72 hrs by cell-titer glo assay; format: functional, cell-based
# [17] = tested on: MFM-223; assay: Antiproliferative activity against human MFM-223 cells assessed as inhibition of cell growth incubated for 72 hrs by cell-titer glo assay; format: functional, cell-based; conditions: MFM-223, 72 h
# Summary of the method: (§1)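 Cells from ATCC or ECACC, kept in supplier-recommended medium with 1% penicillin-streptomycin at 37°C, 5% CO₂. Seeded at 10,000–30,000/cm² (adherent) or 100,000/mL (nonadherent) in medium with 10% fetal calf serum. Dosed after 24 h in duplicate with serial dilutions. Viable cells read by CellTiter-Glo 72 h later. IC50 from sigmoidal fit. At least two independent experiments.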
# [18] = tested on: COLO 320; assay: Antiproliferative activity against human COLO 320 cells assessed as inhibition of cell growth incubated for 72 hrs by cell-titer glo assay; format: functional, cell-based; conditions: COLO 320, 72 h
# Summary of the method: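 Cells seeded 10,000–30,000/cm² (adherent) or 100,000/mL (suspension) in medium with 10% fetal calf serum; after 24 h treated in duplicate with serial dilutions for 72 h. Viable cells read by CellTiter-Glo luminescence; IC50 from sigmoidal fit; at least two independent experiments.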
# [19] = tested on: HT-1080; assay: Antiproliferative activity against human HT-1080 cells assessed as inhibition of cell growth incubated for 72 hrs by cell-titer glo assay; format: functional, cell-based; conditions: HT-1080, 72 h
# Summary of the method: (§2)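 Cells seeded at 10,000–30,000/cm² (adherent) or 100,000/mL (nonadherent) in medium with 10% fetal calf serum; after 24 h, treated in duplicate with serial dilutions for 72 h. Viable cell number read by CellTiter-Glo luminescence; IC50 from sigmoidal fit; at least two independent experiments.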
# [20] = tested on: NCI-H522; assay: Antiproliferative activity against human NCI-H522 cells assessed as inhibition of cell growth incubated for 72 hrs by cell-titer glo assay; format: functional, cell-based; conditions: NCI-H522, 72 h; summary of the method: as §1
# [21] = tested on: HOP-62; assay: Antiproliferative activity against human HOP-62 cells assessed as inhibition of cell growth incubated for 72 hrs by cell-titer glo assay; format: functional, cell-based; conditions: HOP-62, 72 h; summary of the method: as §2
# [22] = tested on: RO82-W-1; assay: Antiproliferative activity against human RO82-W-1 cells assessed as inhibition of cell growth incubated for 72 hrs by cell-titer glo assay; format: functional, cell-based; conditions: RO82-W-1, 72 h; summary of the method: as §1
# [23] = tested on: KG-1; assay: Antiproliferative activity against human KG-1 cells assessed as inhibition of cell growth incubated for 72 hrs by cell-titer glo assay; format: functional, cell-based; conditions: KG-1, 72 h; summary of the method: as §2
# [24] = tested on: A2780; assay: Induction of DNA damage in human A2780 cells assessed as H2AX phosphorylation at 0.5 to 1 uM incubated for 8 hrs by Western blotting analysis; format: functional, cell-based; conditions: dose 0.5-1 µM
# [25] = Volume of distribution at steady state in Beagle dog at 5 mg/kg, iv by LC-MS analysis; format: ADME, organism-based, Canis lupus familiaris; conditions: in vivo, read-out: Vdss
# [26] = Volume of distribution at steady state in male cynomolgus monkey at 5 mg/kg, iv by LC-MS analysis; format: ADME, organism-based, Macaca fascicularis; conditions: in vivo, read-out: Vdss
# [27] = Half-life in Sprague-Dawley rat at 10 mg/kg, iv by LC-MS analysis; format: ADME, organism-based; conditions: in vivo
# [28] = AUC in Beagle dog at 5 mg/kg, po by LC-MS analysis; format: ADME, organism-based, Canis lupus familiaris; conditions: in vivo
# [29] = Oral bioavailability in Sprague-Dawley rat at 10 mg/kg by LC-MS analysis; format: ADME, organism-based; conditions: in vivo
smiles,measurement,setting,value
CN1CCN(c2ccc(OC(F)(F)F)c(Nc3ncc4c(n3)-c3c(c(C(N)=O)nn3CCO)CC4)c2)CC1 [ONVANSERTIB],IC50,[1],> 10000 nM
same,IC50,[2],> 10000 nM
same,Activity,[3],83%
same,Activity,[4],64%
same,Activity,[5],96%
same,Activity,[6],141%
same,Activity,[7],126%
same,Activity,[8],75%
same,Activity,[9],85%
same,Activity,[10],127%
same,Activity,[11],85%
same,Activity,[12],118%
same,Activity,[13],93%
same,Activity,[14],127%
same,Activity,[15],87%
same,IC50,[16],73 nM
same,IC50,[17],10 nM
same,IC50,[18],192 nM
same,IC50,[19],59 nM
same,IC50,[20],34 nM
same,IC50,[21],209 nM
same,IC50,[22],837 nM
same,IC50,[23],58 nM
same,Activity,[24],Active
same,Vd,[25],9.5 L/kg
same,Vd,[26],2.9 L/kg
same,half-life,[27],2.7 h
same,AUC,[28],8.1 µM·h
same,F,[29],100%
